In ChEMBL document CHEMBL1629527, “In vitro antifungal activities of bis(alkylpyridinium)alkane compounds against pathogenic yeasts and molds” (Antimicrob Agents Chemother, 2010):

Assays:
[1] = system: Fusarium solani; test: Antifungal activity against Fusarium solani 04-203102 after 24 to 72 hrs by broth microdilution method; type: functional
Procedure, shortened: (§1)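 Mold isolates subcultured on potato dextrose agar, then tested by CLSI M38-A2 broth microdilution in RPMI 1640 (L-glutamine, no bicarbonate) buffered to pH 7.0 with 0.165 M MOPS. Compounds were dissolved in water and tested at a final 0.175–87.5 μM. Plates were incubated at 35°C. MIC was read visually as the lowest concentration giving 100% inhibition versus the growth control. Each isolate was run in duplicate in two independent experiments.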

[2] = system: Pichia kudriavzevii; test: Antifungal activity against Candida krusei 04-202328 after 24 to 72 hrs by broth microdilution method; type: functional
Procedure, shortened: (§2)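 Broth microdilution MIC per CLSI M27-A3 (yeasts) or M38-A2 (molds). RPMI 1640 with L-glutamine, without bicarbonate, buffered to pH 7.0 with 0.165 M MOPS. Final test range for the compounds was 0.175–87.5 μM. Incubation at 35°C with visual reading at 24–72 h. MIC was the lowest concentration giving 100% inhibition versus the growth control (azoles 50% or 100%, by organism). Each isolate was run in duplicate in two independent experiments.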

[3] = system: Candida dubliniensis; test: Antifungal activity against Candida dubliniensis after 24 to 72 hrs by broth microdilution method; type: functional; procedure, shortened: as §2
[4] = system: Aspergillus terreus; test: Antifungal activity against Aspergillus terreus 05-202844 after 24 to 72 hrs by broth microdilution method; type: functional; procedure, shortened: as §2
[5] = system: Aspergillus fumigatus; test: Antifungal activity against Aspergillus fumigatus 05-203114 after 24 to 72 hrs by broth microdilution method; type: functional; procedure, shortened: as §2
[6] = system: Cryptococcus neoformans; test: Antifungal activity against Cryptococcus neoformans after 24 to 72 hrs by broth microdilution method; type: functional; procedure, shortened: as §2
[7] = system: Cryptococcus gattii species complex; test: Antifungal activity against Cryptococcus gattii after 48 to 72 hrs; type: functional, Cryptococcus bacillisporus
Procedure, shortened: (§3)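 MFC: after the MIC read, 30-μl aliquots from each well without visible growth were plated onto Sabouraud dextrose agar and incubated at 35°C. Reading was at 48–72 h for yeasts and up to 7 days for molds. MFC was the lowest concentration with no colonies.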

[8] = system: Lichtheimia corymbifera; test: Antifungal activity against Absidia corymbifera 04-200170 after 24 to 72 hrs by broth microdilution method; type: functional; procedure, shortened: as §2
[9] = system: Candida parapsilosis; test: Antifungal activity against Candida parapsilosis 04-202398 after 24 to 72 hrs by broth microdilution method; type: functional; conditions: Lodderomyces parapsilosis; procedure, shortened: as §2
[10] = system: Candida dubliniensis; test: Antifungal activity against Candida dubliniensis after 48 to 72 hrs; type: functional; procedure, shortened: as §3
[11] = system: Nakaseomyces glabratus; test: Antifungal activity against Candida glabrata after 48 to 72 hrs; type: functional; procedure, shortened: as §3
[12] = system: Exophiala spinifera; test: Antifungal activity against Exophiala spinifera 03-200803 after 24 to 72 hrs by broth microdilution method; type: functional; procedure, shortened: as §1
[13] = system: Cryptococcus neoformans; test: Antifungal activity against Cryptococcus neoformans 05-202523 after 48 to 72 hrs; type: functional; procedure, shortened: as §3
[14] = system: Cryptococcus neoformans; test: Antifungal activity against Cryptococcus neoformans 05-202523 after 24 to 72 hrs by broth microdilution method; type: functional; procedure, shortened: as §2
[15] = system: Rhizopus arrhizus; test: Antifungal activity against Rhizopus oryzae 05-203111 after 48 to 72 hrs; type: functional
Procedure, shortened: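 After the broth microdilution MIC read, suspension from every well without visible growth was plated onto Sabouraud dextrose agar and incubated at 35°C, up to 7 days for molds. MFC was taken as the lowest drug concentration with no colonies.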

[16] = system: Aspergillus fumigatus; test: Antifungal activity against Aspergillus fumigatus ATCC 204305 after 24 to 72 hrs by broth microdilution method; type: functional; procedure, shortened: as §2
[17] = system: Clavispora lusitaniae; test: Antifungal activity against Candida lusitaniae after 48 to 72 hrs; type: functional; procedure, shortened: as §3
[18] = system: Candida albicans; test: Antifungal activity against Candida albicans ATCC 90028 after 24 to 72 hrs by broth microdilution method; type: functional; procedure, shortened: as §2
[19] = system: Candida albicans; test: Antifungal activity against Candida albicans ATCC 10231 after 24 to 72 hrs by broth microdilution method; type: functional; procedure, shortened: as §2
[20] = system: Candida tropicalis; test: Antifungal activity against Candida tropicalis after 48 to 72 hrs; type: functional; procedure, shortened: as §3
[21] = system: Aspergillus flavus; test: Antifungal activity against Aspergillus flavus ATCC 204304 after 24 to 72 hrs by broth microdilution method; type: functional; procedure, shortened: as §2
[22] = system: Aspergillus flavus; test: Antifungal activity against Aspergillus flavus ATCC 204304 after 48 to 72 hrs; type: functional; procedure, shortened: as §3
[23] = system: Meyerozyma guilliermondii; test: Antifungal activity against Candida guilliermondii after 24 to 72 hrs by broth microdilution method; type: functional; procedure, shortened: as §2
[24] = system: Candida parapsilosis; test: Antifungal activity against Candida parapsilosis after 48 to 72 hrs; type: functional; procedure, shortened: as §3
[25] = system: Pichia kudriavzevii; test: Antifungal activity against Candida krusei after 48 to 72 hrs; type: functional; procedure, shortened: as §3
[26] = system: Aspergillus flavus; test: Antifungal activity against Aspergillus flavus 05-203758 after 24 to 72 hrs by broth microdilution method; type: functional; procedure, shortened: as §2
[27] = system: Lomentospora prolificans; test: Antifungal activity against Scedosporium prolificans 05-203060 after 24 to 72 hrs by broth microdilution method; type: functional; procedure, shortened: as §1
[28] = Toxicity against human erythrocytes assessed as hemolysis; type: cell-based, Erythrocyte
[29] = system: Nakaseomyces glabratus; test: Antifungal activity against Candida glabrata 04-202345 after 24 to 72 hrs by broth microdilution method; type: functional; procedure, shortened: as §2
[30] = system: Clavispora lusitaniae; test: Antifungal activity against Candida lusitaniae after 24 to 72 hrs by broth microdilution method; type: functional; procedure, shortened: as §2
[31] = system: Pichia kudriavzevii; test: Antifungal activity against Candida krusei ATCC 6258 after 24 to 72 hrs by broth microdilution method; type: functional; procedure, shortened: as §2
[32] = system: Candida tropicalis; test: Antifungal activity against Candida tropicalis 04-202361 after 24 to 72 hrs by broth microdilution method; type: functional; procedure, shortened: as §2
[33] = system: Cryptococcus gattii species complex; test: Antifungal activity against Cryptococcus gattii 05-200122 after 24 to 72 hrs by broth microdilution method; type: functional, Cryptococcus bacillisporus; procedure, shortened: as §2
[34] = system: Rhizopus arrhizus; test: Antifungal activity against Rhizopus oryzae 05-203111 after 24 to 72 hrs by broth microdilution method; type: functional; procedure, shortened: as §1
[35] = Antifungal activity against Exophiala jeanselmei 03-200268 after 24 to 72 hrs by broth microdilution method; type: functional; procedure, shortened: as §2
[36] = system: Scedosporium apiospermum; test: Antifungal activity against Scedosporium apiospermum 05-203100 after 24 to 72 hrs by broth microdilution method; type: functional; procedure, shortened: as §1
[37] = system: Cryptococcus gattii species complex; test: Antifungal activity against Cryptococcus gattii after 24 to 72 hrs by broth microdilution method; type: functional, Cryptococcus bacillisporus; procedure, shortened: as §2
[38] = system: Pichia kudriavzevii; test: Antifungal activity against Candida krusei after 24 to 72 hrs by broth microdilution method; type: functional; procedure, shortened: as §2

CCCCCc1cc[n+](CCCCCCCCCCCC[n+]2ccc(CCCCC)c(C)c2)cc1C.[Cl-].[Cl-]
MIC [1]: 12.7 mg/L
MIC [2]: 6.3 mg/L
MIC [3]: 0.908 mg/L
MIC50 [3]: 0.79 mg/L
MIC90 [3]: 0.79 mg/L
MIC [4]: 0.7 mg/L
MIC [5]: 25.3 mg/L
MIC [6]: 1.28 mg/L
MIC50 [6]: 0.79 mg/L
MIC90 [6]: 3.11 mg/L
MFC50 [7]: 0.79 mg/L
MFC90 [7]: 0.79 mg/L
MFC ([7]; Cryptococcus gattii species complex): 0.79 mg/L
MIC [8]: 50.7 mg/L
MIC [9]: 25.3 mg/L
MFC50 [10]: 0.79 mg/L
MFC90 [10]: 1.56 mg/L
MFC ([10]; Candida dubliniensis): 0.79 mg/L
MFC50 [11]: 0.79 mg/L
MFC90 [11]: 1.56 mg/L
MFC ([11]; Nakaseomyces glabratus): 0.39 mg/L
MIC [12]: 0.79 mg/L
MFC [13]: 25.3 mg/L
MIC [14]: 12.7 mg/L
MFC [15]: 6.3 mg/L
MIC [16]: 25.3 mg/L
MFC50 [17]: 3.11 mg/L
MFC90 [17]: 6.22 mg/L
MFC ([17]; Clavispora lusitaniae): 1.56 mg/L
MIC [18]: 1.58 mg/L
MIC [19]: 1.58 mg/L
MFC50 [20]: 0.79 mg/L
MFC90 [20]: 1.56 mg/L
MFC ([20]; Candida tropicalis): 0.39 mg/L
MIC [21]: 12.7 mg/L
MFC [22]: 25.3 mg/L
MIC [23]: 0.903 mg/L
MIC50 [23]: 0.79 mg/L
MIC90 [23]: 1.56 mg/L
MFC50 [24]: 49.5 mg/L
MFC90 [24]: 49.5 mg/L
MFC ([24]; Lodderomyces parapsilosis): 49.5 mg/L
MFC50 [25]: 6.22 mg/L
MFC90 [25]: 6.22 mg/L
MFC ([25]; Pichia kudriavzevii): 0.79 mg/L
MIC [26]: 25.3 mg/L
MIC [27]: 1.58 mg/L
HC50 [28]: > 129 µM
IC50 [28]: > 48 µM
MIC [29]: 0.79 mg/L
MIC [30]: 2.71 mg/L
MIC50 [30]: 3.11 mg/L
MIC90 [30]: 3.11 mg/L
MIC [31]: 6.3 mg/L
MIC [32]: 0.79 mg/L
MIC [33]: 0.79 mg/L
MIC [34]: 1.58 mg/L
MIC [35]: 1.58 mg/L
MIC [36]: 6.3 mg/L
MIC [37]: 0.79 mg/L
MIC50 [37]: 0.79 mg/L
MIC90 [37]: 0.79 mg/L
MIC [38]: 3.12 mg/L
MIC50 [38]: 3.11 mg/L
MIC90 [38]: 6.22 mg/L
